# Calls of active or inactive are those of the source. The calls are words filed in the database; no cut-off is given here.
# What was measured:
# Klebsiella pneumoniae [1] = assay: Antimicrobial activity against blaVIM-1-producing multidrug-resistant Klebsiella pneumoniae 7023 clinical isolate assessed as meropenem MIC using cation-adjusted Mueller-Hinton broth at 4 ug/ml by broth microdilution method (reference value: […] ug/ml); format: functional; conditions: dose 4 µg/ml
# Summary of the method: (§1)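 Checkerboard broth microdilution in cation-supplemented Mueller–Hinton broth, inoculum 5×10^4 CFU/well, per CLSI. […] The average fractional inhibitory concentration index was computed from the checkerboard.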
# Escherichia coli [2] = assay: Antimicrobial activity against blaNDM-1-producing multidrug-resistant Escherichia coli SI-004 clinical isolate assessed as meropenem MIC using cation-adjusted Mueller-Hinton broth at 1 ug/ml by broth microdilution method (reference value: 64 ug/ml); format: functional; conditions: dose 1 µg/ml; summary of the method: as §1
# Klebsiella pneumoniae [3] = assay: Antimicrobial activity against blaVIM-4-producing multidrug-resistant Klebsiella pneumoniae VA-416/02 clinical isolate assessed as meropenem MIC using cation-adjusted Mueller-Hinton broth at 16 ug/ml by broth microdilution method (reference value: […] ug/ml); format: functional; conditions: dose 16 µg/ml; summary of the method: as §1
# Klebsiella pneumoniae [4] = assay: Antimicrobial activity against blaVIM-4-producing multidrug-resistant Klebsiella pneumoniae VA-416/02 clinical isolate assessed as meropenem MIC using cation-adjusted Mueller-Hinton broth at 32 ug/ml by broth microdilution method (reference value: […] ug/ml); format: functional; conditions: dose 32 µg/ml; summary of the method: as §1
# Klebsiella pneumoniae [5] = assay: Antimicrobial activity against blaVIM-1-producing multidrug-resistant Klebsiella pneumoniae 7023 clinical isolate assessed as meropenem MIC using cation-adjusted Mueller-Hinton broth at 32 ug/ml by broth microdilution method (reference value: […] ug/ml); format: functional; conditions: dose 32 µg/ml; summary of the method: as §1
# Escherichia coli [6] = assay: Antimicrobial activity against blaNDM-1-producing multidrug-resistant Escherichia coli SI-004 clinical isolate assessed as meropenem MIC using cation-adjusted Mueller-Hinton broth at 32 ug/ml by broth microdilution method (reference value: 64 ug/ml); format: functional; conditions: dose 32 µg/ml; summary of the method: as §1
# Klebsiella pneumoniae [7] = assay: Antimicrobial activity against blaVIM-4-producing multidrug-resistant Klebsiella pneumoniae VA-416/02 clinical isolate assessed as meropenem MIC using cation-adjusted Mueller-Hinton broth at 2 ug/ml by broth microdilution method (reference value: […] ug/ml); format: functional; conditions: dose 2 µg/ml; summary of the method: as §1
# Escherichia coli [8] = assay: Antimicrobial activity against blaNDM-1-producing multidrug-resistant Escherichia coli SI-004 clinical isolate assessed as meropenem MIC using cation-adjusted Mueller-Hinton broth at 0.5 ug/ml by broth microdilution method (reference value: 64 ug/ml); format: functional; conditions: dose 0.5 µg/ml; summary of the method: as §1
# Klebsiella pneumoniae [9] = assay: Antimicrobial activity against blaVIM-4-producing multidrug-resistant Klebsiella pneumoniae VA-416/02 clinical isolate assessed as meropenem MIC using cation-adjusted Mueller-Hinton broth at 4 ug/ml by broth microdilution method (reference value: […] ug/ml); format: functional; conditions: dose 4 µg/ml; summary of the method: as §1
# Bacteria [10] = assay: Binding affinity to bacterial VIM-2 (unknown origin) assessed as Gibbs free energy by isothermal calorimetric assay
# Summary of the method: (§2)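 ITC at 25 °C. VIM-2 at 19 μM in 10 mM HEPES-NaOH, 0.15 M NaCl, pH 7.5 with DMSO matched to 1%, titrated with compound at 200 μM: one 0.5 μL injection, then 19 × 2 μL at 150 s intervals. Buffer dilution heats subtracted. Nonlinear fit gives n, Ka and ΔH°; values regarded as apparent.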
# Klebsiella pneumoniae [11] = assay: Antimicrobial activity against blaVIM-1-producing multidrug-resistant Klebsiella pneumoniae 7023 clinical isolate assessed as meropenem MIC using cation-adjusted Mueller-Hinton broth at 2 ug/ml by broth microdilution method (reference value: […] ug/ml); format: functional; conditions: dose 2 µg/ml; summary of the method: as §1
# Klebsiella pneumoniae [12] = assay: Antimicrobial activity against blaVIM-1-producing multidrug-resistant Klebsiella pneumoniae 7023 clinical isolate assessed as meropenem MIC using cation-adjusted Mueller-Hinton broth at 1 ug/ml by broth microdilution method (reference value: […] ug/ml); format: functional; conditions: dose 1 µg/ml; summary of the method: as §1
# Escherichia coli [13] = assay: Antimicrobial activity against blaNDM-1-producing multidrug-resistant Escherichia coli SI-004 clinical isolate assessed as meropenem MIC using cation-adjusted Mueller-Hinton broth at 4 ug/ml by broth microdilution method (reference value: 64 ug/ml); format: functional; conditions: dose 4 µg/ml; summary of the method: as §1
# Klebsiella pneumoniae [14] = assay: Antimicrobial activity against blaVIM-4-producing multidrug-resistant Klebsiella pneumoniae VA-416/02 clinical isolate assessed as meropenem MIC using cation-adjusted Mueller-Hinton broth at 0.5 ug/ml by broth microdilution method (reference value: […] ug/ml); format: functional; conditions: dose 0.5 µg/ml; summary of the method: as §1
# [15] = Binding affinity to bacterial VIM-2 (unknown origin) assessed as dissociation constant by isothermal calorimetric assay; parameters: species or system Bacteria; summary of the method: as §2
# Klebsiella pneumoniae [16] = assay: Antimicrobial activity against blaVIM-4-producing multidrug-resistant Klebsiella pneumoniae VA-416/02 clinical isolate assessed as meropenem MIC using cation-adjusted Mueller-Hinton broth at 8 ug/ml by broth microdilution method (reference value: […] ug/ml); format: functional; conditions: dose 8 µg/ml; summary of the method: as §1
# Klebsiella pneumoniae [17] = assay: Antimicrobial activity against blaVIM-1-producing multidrug-resistant Klebsiella pneumoniae 7023 clinical isolate assessed as meropenem MIC using cation-adjusted Mueller-Hinton broth at 0.5 ug/ml by broth microdilution method (reference value: […] ug/ml); format: functional; conditions: dose 0.5 µg/ml; summary of the method: as §1
# Bacteria [18] = assay: Binding affinity to bacterial VIM-2 (unknown origin) assessed as association constant by isothermal calorimetric assay; summary of the method: as §2
# Bacteria [19] = assay: Binding affinity to bacterial VIM-2 (unknown origin) assessed as change in entropy by isothermal calorimetric assay; summary of the method: as §2
# Escherichia coli [20] = assay: Antimicrobial activity against blaNDM-1-producing multidrug-resistant Escherichia coli SI-004 clinical isolate assessed as meropenem MIC using cation-adjusted Mueller-Hinton broth at 8 ug/ml by broth microdilution method (reference value: 64 ug/ml); format: functional; conditions: dose 8 µg/ml; summary of the method: as §1
# Bacteria [21] = assay: Inhibition of bacterial VIM-2 (unknown origin) assessed as Zn(II) content in protein at >5 uM by overnight equilibrium dialysis
# Summary of the method: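 VIM-2 or NDM-1 (3 μM final) in 50 mM HEPES pH 7.5 mixed with compound at 0–48 μM. Incubated 1 h on ice, then dialysed overnight at 4 °C against 50 mM HEPES pH 7.5. Zn(II) content measured by atomic absorption at 213.86 nm against a zinc standard curve. Each point averages three samples.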
compound,measurement,setting,value
O=C(O)[C@H](CCCn1c(-c2ccccc2)n[nH]c1=S)N(Cc1c[nH]cn1)Cc1c[nH]cn1,MIC,Klebsiella pneumoniae [1],2 µg/mL
same,MIC,Escherichia coli [2],64 µg/mL
same,MIC,Klebsiella pneumoniae [3],0.06 µg/mL
same,MIC,Klebsiella pneumoniae [4],0.03 µg/mL
same,MIC,Klebsiella pneumoniae [5],0.03 µg/mL
same,MIC,Escherichia coli [6],0.03 µg/mL
same,MIC,Klebsiella pneumoniae [7],4 µg/mL
same,MIC,Escherichia coli [8],64 µg/mL
same,MIC,Klebsiella pneumoniae [9],2 µg/mL
same,deltaG,Bacteria [10],-8.4 kcal/mol
same,MIC,Klebsiella pneumoniae [11],4 µg/mL
same,MIC,Klebsiella pneumoniae [12],8 µg/mL
same,MIC,Escherichia coli [13],32 µg/mL
same,MIC,Klebsiella pneumoniae [14],16 µg/mL
same,Kd,[15],700 nM
same,MIC,Klebsiella pneumoniae [16],1 µg/mL
same,MIC,Klebsiella pneumoniae [17],16 µg/mL
same,Ka,Bacteria [18],1.4 10^6/M
same,TdeltaS,Bacteria [19],-1.4 kcal/mol
same,MIC,Escherichia coli [20],32 µg/mL
O=C(O)[C@H](CCCn1c(-c2ccccc2)n[nH]c1=S)N(Cc1ccccn1)Cc1ccccn1,inhibition,Bacteria [21],Active

# Source: ChEMBL document CHEMBL5236609, “Optimization of 1,2,4-Triazole-3-thiones toward Broad-Spectrum Metallo-β-lactamase Inhibitors Showing Potent Synergistic Activity on VIM- and NDM-1-Producing Clinical Isolates” (J Med Chem, 2022)
